Values after ≈ are worked out from the molar mass of the structure shown. Active and inactive are the calls of the source. The rule behind the calls is not given here.
Experiments:
[1] = test system: Moraxella catarrhalis; experiment: Antibacterial activity against Moraxella catarrhalis by microbroth technology; format: functional
Procedure, shortened: (§1)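 MIC determined by broth microdilution, reported in µg/mL.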

[2] = Clearance in mouse at 4 mg/kg, iv; format: ADME, organism-based; parameters: dose 4 mg/kg, route intravenous; settings: in vivo
[3] = AUC (0 to 24 hrs) in Sprague-Dawley rat plasma at 200 mg/kg/day, po after 14 days; format: ADME, organism-based; parameters: dose 200 mg/kg/day, time < 24 hr, route oral
Procedure, shortened: (§2)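 Female Sprague-Dawley rats received vehicle or drug by oral gavage daily for 14 days, at doses of 40-1000 (mg/kg)/day across the studies. End points were moribundity or lethality, hematology (RBC, hemoglobin, hematocrit, reticulocytes), bone marrow M:E ratio and plasma AUC(0-24).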

[4] = test system: Staphylococcus aureus; experiment: Antibacterial activity against Staphylococcus aureus UC76 in po dosed CD1 mouse systemic infection model assessed as mortality after 7 days; format: functional
[5] = test system: Staphylococcus aureus; experiment: Antibacterial activity against levofloxacin-oxacillin-resistant Staphylococcus aureus UC76 SA1 by micro-broth technology; format: functional
Procedure, shortened: (§3)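 Drug-resistant panel strains (levofloxacin/oxacillin-resistant S. aureus, levofloxacin/penicillin-resistant S. pneumoniae, vancomycin-resistant E. faecalis and E. faecium). Broth microdilution MIC in µg/mL; value reported as MIC90 across the strains of each resistant group.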

[6] = test system: Rattus norvegicus; experiment: Bioavailability in Sprague-Dawley rat at 20 mg/kg, po; format: ADME, organism-based; settings: in vivo
[7] = test system: Staphylococcus aureus; experiment: Antibacterial activity against methicillin-resistant Staphylococcus aureus SA1417 in po dosed CD1 mouse systemic infection model assessed as mortality after 7 days; format: functional
[8] = target: Cytochrome P450 2C9 (Homo sapiens, UniProt P11712); experiment: Inhibition of human liver microsome CYP2C9; format: ADME, microsomes
Sequence of Cytochrome P450 2C9 (P11712 whole entry): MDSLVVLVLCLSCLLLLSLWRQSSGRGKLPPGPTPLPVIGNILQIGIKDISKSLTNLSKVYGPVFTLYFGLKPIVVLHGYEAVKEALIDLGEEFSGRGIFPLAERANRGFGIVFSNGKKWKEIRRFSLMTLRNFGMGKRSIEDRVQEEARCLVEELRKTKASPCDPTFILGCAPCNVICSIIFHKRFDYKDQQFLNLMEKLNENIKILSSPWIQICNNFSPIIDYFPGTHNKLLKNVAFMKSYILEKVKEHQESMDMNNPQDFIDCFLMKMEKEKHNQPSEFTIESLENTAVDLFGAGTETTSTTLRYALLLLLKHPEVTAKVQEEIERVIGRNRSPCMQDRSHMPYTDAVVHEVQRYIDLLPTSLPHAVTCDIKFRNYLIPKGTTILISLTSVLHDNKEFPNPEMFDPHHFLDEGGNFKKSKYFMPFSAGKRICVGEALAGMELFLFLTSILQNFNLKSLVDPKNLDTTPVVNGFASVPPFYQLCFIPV
Procedure, shortened: (§4)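 Done in duplicate with 0.03-0.2 mg/mL human liver microsomes, 1 mM NADPH and 50 mM potassium phosphate, pH 7.4. Probe substrates: 30 µM phenacetin (1A2), 7.5 µM diclofenac (2C9), 50 µM […], 10 µM dextromethorphan (2D6), and 50 µM phenacetin, 50 µM midazolam or 1.5 µM felodipine (3A4). Drug was tested at 0-1000 µM. Reactions were quenched with ice-cold acetonitrile after 7-30 min and analysed by LC/MS.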

[9] = test system: Enterococcus faecium; experiment: Antibacterial activity against vancomycin-resistant Enterococcus faecium by micro-broth technology; format: functional; procedure, shortened: as §3
[10] = test system: Enterococcus; experiment: Bacteriostatic activity against Enterococcus after 48 hrs by time kill study; format: functional, organism-based
[11] = target: Cytochrome P450 2D6 (Homo sapiens, UniProt P10635); experiment: Inhibition of human liver microsome CYP2D6; format: ADME, microsomes; procedure, shortened: as §4
Sequence of Cytochrome P450 2D6 (P10635 whole entry): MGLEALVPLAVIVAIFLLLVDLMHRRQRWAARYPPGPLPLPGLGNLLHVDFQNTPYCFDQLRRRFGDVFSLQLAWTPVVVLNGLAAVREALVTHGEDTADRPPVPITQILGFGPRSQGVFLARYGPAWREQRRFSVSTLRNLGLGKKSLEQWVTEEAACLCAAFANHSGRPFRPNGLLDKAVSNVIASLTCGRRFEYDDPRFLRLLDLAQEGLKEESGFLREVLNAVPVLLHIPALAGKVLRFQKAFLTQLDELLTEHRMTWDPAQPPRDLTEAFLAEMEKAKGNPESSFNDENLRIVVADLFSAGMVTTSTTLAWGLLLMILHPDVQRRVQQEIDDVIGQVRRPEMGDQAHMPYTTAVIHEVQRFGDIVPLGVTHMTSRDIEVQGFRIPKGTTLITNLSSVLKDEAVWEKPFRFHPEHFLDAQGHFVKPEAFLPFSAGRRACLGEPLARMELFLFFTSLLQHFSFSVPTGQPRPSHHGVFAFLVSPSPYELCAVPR

[12] = target: T1, Cytochrome P450 1A2 (Homo sapiens, UniProt P05177); experiment: Inhibition of human liver microsome CYP1A2; format: ADME, microsomes; procedure, shortened: as §4
T1 sequence (P05177 whole entry): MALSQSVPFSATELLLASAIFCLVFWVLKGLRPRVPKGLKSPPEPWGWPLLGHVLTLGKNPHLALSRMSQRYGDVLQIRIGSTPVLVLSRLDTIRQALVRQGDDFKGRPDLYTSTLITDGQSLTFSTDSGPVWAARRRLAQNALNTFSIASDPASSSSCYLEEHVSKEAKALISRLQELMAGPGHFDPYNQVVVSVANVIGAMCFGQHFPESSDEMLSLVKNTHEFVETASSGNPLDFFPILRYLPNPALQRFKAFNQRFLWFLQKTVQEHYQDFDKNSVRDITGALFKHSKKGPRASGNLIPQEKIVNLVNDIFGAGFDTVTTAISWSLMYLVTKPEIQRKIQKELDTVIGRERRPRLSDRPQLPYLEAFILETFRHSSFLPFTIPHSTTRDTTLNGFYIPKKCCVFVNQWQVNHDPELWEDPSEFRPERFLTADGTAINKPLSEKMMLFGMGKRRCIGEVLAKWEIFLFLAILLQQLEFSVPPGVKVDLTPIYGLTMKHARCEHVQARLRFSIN

[13] = AUC in mouse at 20 mg/kg, po; format: ADME, organism-based; parameters: dose 20 mg/kg, route oral; settings: plasma
[14] = Volume of distribution at steady state in Sprague-Dawley rat at 10 mg/kg, iv; format: ADME, organism-based; parameters: dose 10 mg/kg, route intravenous; settings: in vivo, read-out: Vdss
[15] = test system: Staphylococcus aureus; experiment: Antibacterial activity against […] in po dosed CD1 mouse systemic infection model assessed as mortality after 7 days; format: functional
[16] = Half life in mouse at 20 mg/kg, po; format: ADME, organism-based; parameters: dose 20 mg/kg, route oral; settings: in vivo
[17] = Cmax in mouse at 20 mg/kg, po; format: ADME, organism-based; parameters: dose 20 mg/kg, route oral; settings: in vivo
[18] = test system: Rattus norvegicus; experiment: Toxicity in Sprague-Dawley rat at 600 mg/kg/day, po after 14 days; format: organism-based; parameters: route oral; settings: in vivo, 336 h; procedure, shortened: as §2
[19] = target: T2, Amine oxidase [flavin-containing] A (Homo sapiens, UniProt P21397); experiment: Inhibition of human recombinant MAOA
T2 sequence (P21397 whole entry): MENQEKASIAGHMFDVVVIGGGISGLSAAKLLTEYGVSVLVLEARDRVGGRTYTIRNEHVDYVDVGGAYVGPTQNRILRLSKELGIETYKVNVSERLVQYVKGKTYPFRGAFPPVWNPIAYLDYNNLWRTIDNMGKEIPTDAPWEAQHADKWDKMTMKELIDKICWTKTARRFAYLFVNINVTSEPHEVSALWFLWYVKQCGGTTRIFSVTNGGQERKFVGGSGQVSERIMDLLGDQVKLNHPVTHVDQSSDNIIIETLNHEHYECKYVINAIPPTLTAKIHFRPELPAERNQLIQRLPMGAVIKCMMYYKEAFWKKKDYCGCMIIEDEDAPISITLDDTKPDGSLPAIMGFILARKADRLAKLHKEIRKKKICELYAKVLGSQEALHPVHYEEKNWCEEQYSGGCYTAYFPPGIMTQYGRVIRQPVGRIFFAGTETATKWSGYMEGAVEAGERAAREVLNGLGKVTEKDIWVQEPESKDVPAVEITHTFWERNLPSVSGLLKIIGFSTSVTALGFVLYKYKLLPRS

[20] = test system: Rattus norvegicus; experiment: Effect on hematology in Sprague-Dawley rat assessed as increase in hematocrit at 600 mg/kg/day, po after 14 days; format: ADME, organism-based; parameters: route oral; settings: in vivo, 336 h; procedure, shortened: as §2
[21] = test system: Rattus norvegicus; experiment: Effect on hematology in Sprague-Dawley rat assessed as decrease in reticulocytes at 600 mg/kg/day, po after 14 days; format: ADME, organism-based; parameters: route oral; scale not given: the % may be the effect or the level left; settings: in vivo, 336 h; procedure, shortened: as §2
[22] = test system: Rattus norvegicus; experiment: AUC in Sprague-Dawley rat at 20 mg/kg, po; format: ADME, organism-based, Plasma; parameters: dose 20 mg/kg, route oral; settings: in vivo
[23] = Cmax in dog at 20 mg/kg, po; format: ADME, organism-based, Canis lupus familiaris; parameters: dose 20 mg/kg, route oral; settings: in vivo
[24] = Half life in dog at 20 mg/kg, po; format: ADME, organism-based, Canis lupus familiaris; parameters: dose 20 mg/kg, route oral; settings: in vivo
[25] = test system: Streptococcus pneumoniae; experiment: Bactericidal activity against Streptococcus pneumoniae after 48 hrs by time kill study; format: functional, organism-based
Procedure, shortened: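 Time-kill study: bacteria exposed continuously to drug at 2-16× the MIC and sampled over 48 h to assess eradication.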

[26] = test system: Escherichia coli; experiment: Inhibition of protein synthesis in Escherichia coli by cell-free transcription-translation assay; format: functional
Procedure, shortened: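 E. coli cell-free coupled transcription/translation run in microtiter format with a luciferase reporter; luminescence was the read-out for protein synthesis.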

[27] = test system: Rattus norvegicus; experiment: Increase in bone marrow myeloid/erythroid ratio in Sprague-Dawley rat at 600 mg/kg/day, po after 14 days; format: ADME, organism-based; parameters: route oral; settings: in vivo, 336 h
[28] = test system: Canis familiaris; experiment: Bioavailability in dog at 20 mg/kg, po; format: ADME, organism-based, Canis lupus familiaris; settings: in vivo
[29] = Half life in Sprague-Dawley rat at 20 mg/kg, po; format: ADME, organism-based; parameters: dose 20 mg/kg, route oral; settings: in vivo
[30] = Volume of distribution at steady state in mouse at 4 mg/kg, iv; format: ADME, organism-based; parameters: dose 4 mg/kg, route intravenous; settings: in vivo, read-out: Vdss
[31] = test system: Haemophilus influenzae; experiment: Antibacterial activity against Haemophilus influenzae by micro-broth technology; format: functional; procedure, shortened: as §1
[32] = test system: Staphylococcus; experiment: Bacteriostatic activity against Staphylococcus after 48 hrs by time kill study; format: functional, organism-based
[33] = test system: Enterococcus faecalis; experiment: Antibacterial activity against vancomycin-resistant Enterococcus faecalis MGH2 EF1 by microbroth technology; format: functional; procedure, shortened: as §3
[34] = test system: Rattus norvegicus; experiment: Effect on hematology in Sprague-Dawley rat assessed as increase in red blood cells at 600 mg/kg/day, po after 14 days; format: ADME, organism-based; parameters: route oral; settings: in vivo, 336 h; procedure, shortened: as §2
[35] = target: Cytochrome P450 2C19 (Homo sapiens, UniProt P33261); experiment: Inhibition of human liver microsome CYP2C19; format: ADME, microsomes; procedure, shortened: as §4
Sequence of Cytochrome P450 2C19 (P33261 whole entry): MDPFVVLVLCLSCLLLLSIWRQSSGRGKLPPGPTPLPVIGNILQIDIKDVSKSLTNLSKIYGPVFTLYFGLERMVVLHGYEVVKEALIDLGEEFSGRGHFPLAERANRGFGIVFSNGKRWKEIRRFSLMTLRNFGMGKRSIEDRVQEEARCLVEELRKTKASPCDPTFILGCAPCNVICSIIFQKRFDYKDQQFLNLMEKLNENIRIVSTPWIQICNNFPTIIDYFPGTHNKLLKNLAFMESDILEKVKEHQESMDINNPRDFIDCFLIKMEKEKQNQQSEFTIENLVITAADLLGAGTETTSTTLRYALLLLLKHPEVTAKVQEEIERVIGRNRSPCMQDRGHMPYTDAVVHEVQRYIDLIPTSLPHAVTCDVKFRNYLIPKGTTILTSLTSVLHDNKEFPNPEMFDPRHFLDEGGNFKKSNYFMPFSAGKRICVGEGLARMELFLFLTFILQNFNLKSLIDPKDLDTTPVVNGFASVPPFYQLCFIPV

[36] = test system: Rattus norvegicus; experiment: Effect on hematology in Sprague-Dawley rat assessed as increase in hemoglobin at 600 mg/kg/day, po after 14 days; format: ADME, organism-based; parameters: route oral; settings: in vivo, 336 h; procedure, shortened: as §2
[37] = test system: Staphylococcus aureus; experiment: Antibacterial activity against methicillin-resistant Staphylococcus aureus SA1417 by micro-broth technology; format: functional
[38] = test system: Streptococcus pyogenes; experiment: Antibacterial activity against Streptococcus pyogenes C203 by micro-broth technology; format: functional
[39] = AUC (0 to 24 hrs) in Sprague-Dawley rat plasma at 600 mg/kg/day, po after 14 days; format: ADME, organism-based; parameters: dose 600 mg/kg/day, time < 24 hr, route oral; procedure, shortened: as §2
[40] = target: Cytochrome P450 3A4 (Homo sapiens, UniProt P08684); experiment: Inhibition of human liver microsome CYP3A4; format: ADME, microsomes; procedure, shortened: as §4
Sequence of Cytochrome P450 3A4 (P08684 whole entry): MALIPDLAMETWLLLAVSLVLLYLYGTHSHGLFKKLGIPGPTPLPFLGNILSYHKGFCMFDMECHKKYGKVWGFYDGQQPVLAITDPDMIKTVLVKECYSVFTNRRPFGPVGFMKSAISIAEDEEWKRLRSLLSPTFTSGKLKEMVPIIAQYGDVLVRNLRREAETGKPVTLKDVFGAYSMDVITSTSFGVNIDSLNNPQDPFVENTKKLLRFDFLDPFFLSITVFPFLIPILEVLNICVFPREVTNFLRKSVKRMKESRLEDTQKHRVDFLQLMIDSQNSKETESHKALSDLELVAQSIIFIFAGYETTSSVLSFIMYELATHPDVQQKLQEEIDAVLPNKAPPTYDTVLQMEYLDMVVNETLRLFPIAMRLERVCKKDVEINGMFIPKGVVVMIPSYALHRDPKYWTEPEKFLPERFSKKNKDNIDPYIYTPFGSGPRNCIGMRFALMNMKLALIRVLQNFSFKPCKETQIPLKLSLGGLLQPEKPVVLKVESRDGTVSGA

[41] = Cmax in Sprague-Dawley rat at 20 mg/kg, po; format: ADME, organism-based; parameters: dose 20 mg/kg, route oral; settings: in vivo
[42] = Volume of distribution at steady state in dog at 4 mg/kg, iv; format: ADME, organism-based, Canis lupus familiaris; parameters: dose 4 mg/kg, route intravenous; settings: in vivo, read-out: Vdss
[43] = test system: Canis familiaris; experiment: AUC in dog at 20 mg/kg, po; format: ADME, organism-based, Canis lupus familiaris, Plasma; parameters: dose 20 mg/kg, route oral; settings: in vivo
[44] = test system: Streptococcus pneumoniae; experiment: Antibacterial activity against levofloxacin-penicillin-resistant Streptococcus pneumoniae SV1 SP3 by microbroth technology; format: functional; procedure, shortened: as §3

NC(=O)[C@H]1CN(c2ccc([C@H]3CC[S@+]([O-])CC3)c(F)c2)C(=O)O1
MIC [1]: > 8 mg/L | clearance [2]: 1.51 L/h/kg | AUC at 24 h [3]: 223 µg·h/mL | PD50 [4]: 1.25 mg/kg | MIC90 [5]: 2 mg/L (≈ 5.88 µM) | F [6]: 83% | PD50 [7]: 1.7 mg/kg | IC50 [8]: > 900 µM | MIC90 [9]: 4 mg/L (≈ 11.8 µM) | Activity [10]: Active | IC50 [11]: > 900 µM | IC50 [12]: > 900 µM | AUC [13]: 48.3 µg·h/mL | Vd [14]: 6.2 L/kg | PD50 [15]: <5 mg/kg | half-life [16]: 1.5 h | Cmax [17]: 12.3 µg/mL | Activity [18]: Toxic | IC50 [19]: 546 µM | Activity [20]: 8% | Activity [21]: 62% | AUC [22]: 109 µg·h/mL | Cmax [23]: 17.9 µg/mL | half-life [24]: 6.2 h | Activity [25]: Active | IC50 [26]: 3.4 µM | Ratio [27]: 4.5 | F [28]: 64% | half-life [29]: 5.8 h | Vd [30]: 3.3 L/kg | MIC [31]: > 8 mg/L | Activity [32]: Active | MIC90 [33]: 4 mg/L (≈ 11.8 µM) | Activity [34]: 8% | IC50 [35]: > 900 µM | Activity [36]: 8% | MIC [37]: 4 mg/L (≈ 11.8 µM) | MIC [38]: 4 mg/L (≈ 11.8 µM) | AUC at 24 h [39]: 619 µg·h/mL | IC50 [40]: > 900 µM | Cmax [41]: 15.9 µg/mL | Vd [42]: 0.7 L/kg | AUC [43]: 76.2 µg·h/mL | MIC90 [44]: 2 mg/L (≈ 5.88 µM)
